Measured values gathered from unrelated publications.
Each line is one published result; the experiments were not run side by side.
Target: Cytoplasmic tyrosine-protein kinase BMX (BMX, Homo sapiens, UniProt P51813)
Residues used in one study (P51813 1-675): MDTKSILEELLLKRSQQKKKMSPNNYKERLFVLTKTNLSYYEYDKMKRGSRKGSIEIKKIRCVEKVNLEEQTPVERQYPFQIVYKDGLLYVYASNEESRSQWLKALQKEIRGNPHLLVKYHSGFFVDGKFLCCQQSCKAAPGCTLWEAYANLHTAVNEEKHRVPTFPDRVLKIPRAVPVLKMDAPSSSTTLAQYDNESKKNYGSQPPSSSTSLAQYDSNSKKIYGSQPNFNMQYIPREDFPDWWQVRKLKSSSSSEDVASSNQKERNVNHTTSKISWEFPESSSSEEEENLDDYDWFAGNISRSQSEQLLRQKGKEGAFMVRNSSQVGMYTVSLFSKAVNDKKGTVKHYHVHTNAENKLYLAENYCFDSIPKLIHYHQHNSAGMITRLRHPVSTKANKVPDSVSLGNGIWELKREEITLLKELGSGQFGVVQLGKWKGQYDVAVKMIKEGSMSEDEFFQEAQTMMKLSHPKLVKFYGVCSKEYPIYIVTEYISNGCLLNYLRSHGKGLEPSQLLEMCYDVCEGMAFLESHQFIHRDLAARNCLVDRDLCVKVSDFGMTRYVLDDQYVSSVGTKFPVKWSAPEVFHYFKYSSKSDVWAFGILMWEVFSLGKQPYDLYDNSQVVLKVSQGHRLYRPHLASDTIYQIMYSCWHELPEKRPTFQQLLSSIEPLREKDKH

SMILES	read-out	method	concentration	remaining binding
CN1CCN(c2cnc3c(C4CCN(C(=O)c5ccc(OC(F)(F)F)cc5N)CC4)ncnc3c2)CC1	cell-free assay	competition with immobilised ligand	1 µM	100%
COc1ncc2cc3ccccc3nc2c1C#N	cell-free assay	competition with immobilised ligand	5 µM	99%
COc1ccnn2ncc(-c3ccnc(N(C)C)n3)c12	binding	–	1 µM	100%
CNC(=O)[C@@H]1CC[C@@H](n2c(-c3ccc4cnccc4c3)nc3ccc(C(=O)NCc4cccc(C(N)=O)c4)cc32)C1	binding	competition with immobilised ligand	1 µM	100%
F[C@@H]1CCN(c2nccc(-c3cnn4ncccc34)n2)C1	binding	–	1 µM	83%
CCOCCn1cc(C(=O)Nc2ccc(-n3nc(-c4cccnc4)cc3C(F)(F)F)cn2)ccc1=O	cell-free assay	competition with immobilised ligand	1 µM	84%
C[C@@H]1CCN(c2nccc(-c3cnn4ncccc34)n2)C1	binding	–	1 µM	100%
COc1ccc2cc(OCC3(C(=O)O)CN(C(=O)c4ccc(F)cc4)C3)ccc2c1	cell-free assay	competition with immobilised ligand	1 µM	87%
COc1cnc(Nc2cccc(S(N)(=O)=O)c2)nc1N1CCN(c2ccccc2)C(=O)C1	binding	competition with immobilised ligand	1 µM	100%
c1cncc(-c2cccc(Nc3nccc(NC4CCCCC4)n3)c2)c1	binding	competition with immobilised ligand	10 µM	82%
CCCOc1ccc([C@H]2[C@H](C(=O)O)[C@@H](c3ccc4c(c3)OCO4)CN2CC(=O)Nc2c(CC)cccc2CC)cc1	cell-free assay	competition with immobilised ligand	1 µM	100%
Nc1ncc2c(n1)-c1c([nH]c3ccc(C#CC4CC4)cc13)CCCC2	binding	competition with immobilised ligand	1 µM	86%
O=C(NCCCN1CCOCC1)c1ccc(Nc2nccc(-c3cc4ccccc4s3)n2)cc1	binding	competition with immobilised ligand	1 µM	100%
CN(c1nccc(-c2cnn3ncccc23)n1)C1CC1	binding	–	1 µM	82%
O=C(c1ccc(Nc2ncc(Cl)c(-c3ccc(Cl)s3)n2)cc1)N1CCC(N2CCCC2)CC1	binding	competition with immobilised ligand	1 µM	79%
O=C(N1CCS(=O)(=O)CC1)N1C[C@H](c2ccc(OC(F)(F)F)cc2)C[C@H](c2nc(C3CC3)no2)C1	cell-free assay	competition with immobilised ligand	1 µM	100%
CN(C)c1nccc(-c2cnc3ncccn23)n1	binding	–	1 µM	100%
O=C(c1ccc(Nc2ncc(Cl)c(-c3cc4ccccc4s3)n2)cc1)N1CCC(N2CCCC2)CC1	binding	competition with immobilised ligand	1 µM	75%
O=C(Nc1c[nH]nc1C(=O)NC1CCNCC1)c1cc(F)cc(F)c1	binding	competition with immobilised ligand	1 µM	100%
Cc1cnn2ncc(-c3ccnc(N(C)C)n3)c2c1	binding	–	1 µM	96%
C[C@H](c1cccc(C#N)c1)n1cc(Cl)cc(C(N)=O)c1=N	cell-free assay	competition with immobilised ligand	1 µM	77%
